Measurements published in ChEMBL document CHEMBL1123760, “Synthesis and oral antifungal activity of novel azolylpropanolones and related compounds” (1987).
≈ marks a conversion by molar mass, not a printed value.

Columns and labels:
Assay type in all cases: functional
Mus musculus [1] = experiment: In vivo activity against subacute systemic murine candidiasis in mice at a daose of 12.5-100 mg/kg dosage range. Value was determined at day 15 after infection; conditions: 360 h
Cavia porcellus = experiment: Number of skin sections yielding negative culture / total (48) (percentage) in guinea pig dermatophytosis at dose of 40 mg/kg […]. (Value is from Six skin sections cut out from each treated site)
Method in brief: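 Guinea pigs infected with Trichophyton asteroides, four animals each with two lesion sites. Oral 40 mg/kg once daily for 10 days (day 3 to day 12). Read-out is the rate of negative cultures from infected skin sections.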

Candida albicans [2] = experiment: In vitro antifungal activity against Candida albicans; conditions: Candida albicans; read-out: MIC
Method in brief: (§1)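 Broth microdilution MIC in Sabouraud's glucose broth; final inocula 1 × 10^5 cells/mL (yeast) or 1 × 10^5 conidia/mL (mold and dermatophyte).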

Mus musculus [3] = experiment: Ratio of in vivo number of survivors / total infected; parameters: reference not given here
Candida albicans [4] = experiment: Minimum effective concentration for inhibition of pseudomycelium formation in Candida albicans
Method in brief: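 C. albicans KE-2 (clinical isolate) at a final 1 × 10^6 yeast cells/mL in EMEM with 20% calf serum; compounds diluted by the same microtiter system as for MICs. After incubation, wells were Giemsa-stained (5% in phosphate buffer) and read by microscope. MEC is the lowest concentration preventing typical pseudomycelium formation.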

Aspergillus fumigatus = experiment: In vitro antifungal activity against Aspergillus fumigatus; method in brief: as §1
Trichophyton benhamiae = experiment: In vitro antifungal activity against Trichophyton asteroides; method in brief: as §1

SMILES	ED50 (Mus musculus [1]) [mg/kg]	No. total (Cavia porcellus)	MIC (Candida albicans [2]) [µg/mL]	No. of survivors (Mus musculus [3])	minimal effective concentration (Candida albicans [4]; Candida albicans, read-out: MEC) [µg/mL]	MIC (Aspergillus fumigatus; Aspergillus fumigatus, read-out: MIC) [µg/mL]	MIC (Trichophyton benhamiae; Trichophyton benhamiae, read-out: MIC) [µg/mL]	MEC (Candida albicans [4]) [µg/mL]	MIC (Aspergillus fumigatus) [µg/mL]	MIC (Trichophyton benhamiae) [µg/mL]
CC(C)C(=O)C(O)(Cn1cncn1)c1ccc(Cl)cc1Cl (centres undefined)	22.6	7	100 (≈ 305 µM)	8	0.04	100 (≈ 305 µM)	0.1 (≈ 0.305 µM)			
OC(c1ccc(F)cc1)C(O)(Cn1cncn1)c1ccc(Cl)cc1Cl (stereo in doubt; 92)	25.6	11	50 (≈ 131 µM)	8				0.08	25 (≈ 65.4 µM)	0.1 (≈ 0.262 µM)
